Laboratory results reported in ChEMBL document CHEMBL3286189, “Discovery and SAR studies of a novel class of cytotoxic 1,4-disubstituted piperidines via Ugi reaction” (Eur J Med Chem, 2014).

Columns and labels:
HeLa = experiment: Cytostatic activity against human HeLa cells assessed as inhibition of cell proliferation after 72 hrs by coulter counting analysis; format: functional, cell-based; settings: Homo sapiens, HeLa, 72 h
Method in brief: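 Anti-proliferative screen in murine leukemia L1210, human T-lymphocyte CEM and human cervix carcinoma HeLa cultures. The value reported is the IC50, the concentration that inhibits cell proliferation by 50%.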

CAKI-1 [1] = experiment: Cytostatic activity against human Caki1 cells assessed as inhibition of cell proliferation after 96 hrs by coulter counting analysis; format: functional, cell-based; settings: CAKI-1, 96 h
Method in brief: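 Anti-proliferative testing extended to human kidney Caki-1 and human liver Huh-7 tumour cells. The value reported is the IC50, the concentration that inhibits tumour cell growth by 50%.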

K562 = experiment: Anticancer activity against human K562 cells; format: functional
Method in brief: (§1)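 Values come from the NCI 60-cell-line human tumour panel, run on a single analog. Cytostatic and cytotoxic responses were read for each cell line across graded molar concentrations of that compound.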

RPMI-8226 = experiment: Anticancer activity against human RPMI8226 cells; format: functional; method in brief: as §1
SR = experiment: Anticancer activity against human SR cells; format: functional; method in brief: as §1
HOP-62 = experiment: Anticancer activity against human HOP62 cells; format: functional; method in brief: as §1
[2] = Anticancer activity against human HOP92 cells; format: functional; method in brief: as §1
NCI-H226 = experiment: Anticancer activity against human NCI-H226 cells; format: functional; method in brief: as §1
NCI-H23 = experiment: Anticancer activity against human NCI-H23 cells; format: functional; method in brief: as §1
NCI-H322M = experiment: Anticancer activity against human NCI-H322M cells; format: functional; method in brief: as §1
NCI-H460 = experiment: Anticancer activity against human NCI-H460 cells; format: functional; method in brief: as §1
NCI-H522 = experiment: Anticancer activity against human NCI-H522 cells; format: functional; method in brief: as §1
COLO 205 = experiment: Anticancer activity against human COLO205 cells; format: functional; method in brief: as §1
[3] = Anticancer activity against human HCC2998 cells; format: functional; method in brief: as §1
HCT-116 = experiment: Anticancer activity against human HCT116 cells; format: functional; method in brief: as §1
[4] = Anticancer activity against human HCT15 cells; format: functional; method in brief: as §1
HT-29 = experiment: Anticancer activity against human HT-29 cells; format: functional; method in brief: as §1
SW-620 = experiment: Anticancer activity against human SW620 cells; format: functional; method in brief: as §1
SF-268 = experiment: Anticancer activity against human SF268 cells; format: functional; method in brief: as §1
[5] = Anticancer activity against human SF295 cells; format: functional; method in brief: as §1
SNB-75 = experiment: Anticancer activity against human SNB75 cells; format: functional; method in brief: as §1
U-251 = experiment: Anticancer activity against human U251 cells; format: functional; method in brief: as §1
[6] = Anticancer activity against human LOXIMVI cells; format: functional; settings: LOX IMVI; method in brief: as §1
SK-MEL-5 = experiment: Anticancer activity against human SK-MEL-5 cells; format: functional; method in brief: as §1
[7] = Anticancer activity against human UACC257 cells; format: functional
Method in brief: (§2)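 Assayed in the NCI Cancer-60 human tumour cell line panel, with activity read across several log-step concentrations.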

[8] = Anticancer activity against human UACC62 cells; format: functional; method in brief: as §2
IGROV-1 = experiment: Anticancer activity against human IGROV1 cells; format: functional; method in brief: as §1
[9] = Anticancer activity against human OVCAR3 cells; format: functional; method in brief: as §1
[10] = Anticancer activity against human OVCAR8 cells; format: functional; method in brief: as §1
NCI/ADR-RES = experiment: Anticancer activity against human NCI/ADR-RES cells; format: functional; method in brief: as §1
A498 = experiment: Anticancer activity against human A498 cells; format: functional; method in brief: as §1
CAKI-1 [11] = experiment: Anticancer activity against human Caki1 cells; format: functional
[12] = Anticancer activity against human RXF393 cells; format: functional; method in brief: as §1
SN12C = experiment: Anticancer activity against human SN12C cells; format: functional; method in brief: as §1
[13] = Anticancer activity against human UO31 cells; format: functional; method in brief: as §2
MCF7 = experiment: Anticancer activity against human MCF7 cells; format: functional; method in brief: as §1
MDA-MB-231 = experiment: Anticancer activity against human MDA-MB-231/ATCC cells; format: functional; method in brief: as §1
[14] = Anticancer activity against human Hs 578T cells; format: functional; method in brief: as §1
T47D = experiment: Anticancer activity against human T47D cells; format: functional; method in brief: as §1
MDA-MB-468 = experiment: Anticancer activity against human MDA-MB-468 cells; format: functional; method in brief: as §1
[15] = read-out: pLC50 (the source's name) (converted)

Question: Which results are given for CC(C)(C)OC(=O)N[C@@H](Cc1ccccc1)C(=O)N(Cc1ccccc1)C1(C(=O)NCc2ccccc2)CCN(Cc2ccccc2)CC1?
Answer: IC50 (HeLa): 4.2 µM; IC50 (CAKI-1 [1]): 9.5 µM; GI50 (K562): 3.39 µM; CC50 (K562; [15]): > 100 µM; TGI (K562; read-out: pTGI): > 100 µM; GI50 (RPMI-8226): 2.19 µM; CC50 (RPMI-8226; [15]): > 100 µM; TGI (RPMI-8226; read-out: pTGI (converted)): 6.92 µM; GI50 (SR): 2.34 µM; CC50 (SR; [15]): > 100 µM; TGI (SR; read-out: pTGI (converted)): 7.59 µM; GI50 (HOP-62): 3.89 µM; CC50 (HOP-62; [15]): > 100 µM; TGI (HOP-62; read-out: pTGI): > 100 µM; GI50 ([2]; HOP-92): 1.45 µM; CC50 ([2]; HOP-92, read-out: pLC50 (the source's name) (converted)): > 100 µM; TGI ([2]; HOP-92, read-out: pTGI (converted)): 5.37 µM; GI50 (NCI-H226): 3.24 µM; CC50 (NCI-H226; [15]): > 100 µM; TGI (NCI-H226; read-out: pTGI): > 100 µM; GI50 (NCI-H23): 5.62 µM; CC50 (NCI-H23; [15]): > 100 µM; TGI (NCI-H23; read-out: pTGI): > 100 µM; GI50 (NCI-H322M): 9.33 µM; CC50 (NCI-H322M; [15]): > 100 µM; TGI (NCI-H322M; read-out: pTGI): > 100 µM; GI50 (NCI-H460): 3.02 µM; CC50 (NCI-H460; [15]): > 100 µM; TGI (NCI-H460; read-out: pTGI (converted)): 87.1 µM; GI50 (NCI-H522): 3.98 µM; CC50 (NCI-H522; [15]): > 100 µM; TGI (NCI-H522; read-out: pTGI): > 100 µM; GI50 (COLO 205): 1.66 µM; CC50 (COLO 205; [15]): 6.61 µM; TGI (COLO 205; read-out: pTGI (converted)): 3.31 µM; GI50 ([3]; HCC 2998): 4.57 µM; CC50 ([3]; HCC 2998, read-out: pLC50 (the source's name) (converted)): > 100 µM; TGI ([3]; HCC 2998, read-out: pTGI): > 100 µM; GI50 (HCT-116): 2.4 µM; CC50 (HCT-116; [15]): > 100 µM; TGI (HCT-116; read-out: pTGI (converted)): 10 µM; GI50 ([4]; HCT-15): 3.16 µM; CC50 ([4]; HCT-15, read-out: pLC50 (the source's name) (converted)): > 100 µM; TGI ([4]; HCT-15, read-out: pTGI): > 100 µM; GI50 (HT-29): 2.14 µM; CC50 (HT-29; [15]): 57.5 µM; TGI (HT-29; read-out: pTGI (converted)): 6.76 µM; GI50 (SW-620): 3.47 µM; CC50 (SW-620; [15]): > 100 µM; TGI (SW-620; read-out: pTGI): > 100 µM; GI50 (SF-268): 4.9 µM; CC50 (SF-268; [15]): > 100 µM; TGI (SF-268; read-out: pTGI): > 100 µM; GI50 ([5]; SF-295): 2.88 µM; CC50 ([5]; SF-295, read-out: pLC50 (the source's name) (converted)): > 100 µM; TGI ([5]; SF-295, read-out: pTGI): > 100 µM; GI50 (SNB-75): 2.95 µM; CC50 (SNB-75; [15]): > 100 µM; TGI (SNB-75; read-out: pTGI): > 100 µM; GI50 (U-251): 3.16 µM; CC50 (U-251; [15]): > 100 µM; TGI (U-251; read-out: pTGI): > 100 µM; GI50 [6]: 3.63 µM; CC50 [6, 15]: > 100 µM; TGI ([6]; read-out: pTGI (converted)): 21.4 µM; GI50 (SK-MEL-5): 1.74 µM; CC50 (SK-MEL-5; [15]): 6.31 µM; TGI (SK-MEL-5; read-out: pTGI (converted)): 3.31 µM; GI50 ([7]; UACC-257): 2.57 µM; CC50 ([7]; UACC-257, read-out: pLC50 (the source's name) (converted)): > 100 µM; TGI ([7]; UACC-257, read-out: pTGI): > 100 µM; GI50 ([8]; UACC-62): 2.51 µM; CC50 ([8]; UACC-62, read-out: pLC50 (the source's name) (converted)): > 100 µM; TGI ([8]; UACC-62, read-out: pTGI (converted)): 7.94 µM; GI50 (IGROV-1): 5.75 µM; CC50 (IGROV-1; [15]): > 100 µM; TGI (IGROV-1; read-out: pTGI): > 100 µM; GI50 ([9]; OVCAR-3): 3.98 µM; CC50 ([9]; OVCAR-3, read-out: pLC50 (the source's name) (converted)): > 100 µM; TGI ([9]; OVCAR-3, read-out: pTGI): > 100 µM; GI50 ([10]; OVCAR-8): 3.47 µM; CC50 ([10]; OVCAR-8, read-out: pLC50 (the source's name) (converted)): > 100 µM; TGI ([10]; OVCAR-8, read-out: pTGI): > 100 µM; GI50 (NCI/ADR-RES): 2.88 µM; CC50 (NCI/ADR-RES; [15]): > 100 µM; TGI (NCI/ADR-RES; read-out: pTGI (converted)): 46.8 µM; GI50 (A498): 1.45 µM; CC50 (A498; [15]): > 100 µM; TGI (A498; read-out: pTGI (converted)): 6.31 µM; GI50 (CAKI-1 [11]): 2.34 µM; CC50 (CAKI-1 [11]; [15]): > 100 µM; TGI (CAKI-1 [11]; read-out: pTGI): > 100 µM; GI50 ([12]; RXF 393): 3.09 µM; CC50 ([12]; RXF 393, read-out: pLC50 (the source's name) (converted)): > 100 µM; TGI ([12]; RXF 393, read-out: pTGI): > 100 µM; GI50 (SN12C): 3.47 µM; CC50 (SN12C; [15]): > 100 µM; TGI (SN12C; read-out: pTGI): > 100 µM; GI50 ([13]; UO-31): 2.14 µM; CC50 ([13]; UO-31, read-out: pLC50 (the source's name) (converted)): > 100 µM; TGI ([13]; UO-31, read-out: pTGI): > 100 µM; GI50 (MCF7): 2.82 µM; CC50 (MCF7; [15]): > 100 µM; TGI (MCF7; read-out: pTGI (converted)): 19.1 µM; GI50 (MDA-MB-231): 3.02 µM; CC50 (MDA-MB-231; [15]): > 100 µM; TGI (MDA-MB-231; read-out: pTGI (converted)): 79.4 µM; GI50 [14]: 4.27 µM; CC50 [14, 15]: > 100 µM; TGI ([14]; read-out: pTGI): > 100 µM; GI50 (T47D): 2.88 µM; CC50 (T47D; [15]): > 100 µM; TGI (T47D; read-out: pTGI): > 100 µM; GI50 (MDA-MB-468): 1.62 µM; CC50 (MDA-MB-468; [15]): > 100 µM; TGI (MDA-MB-468; read-out: pTGI (converted)): 5.89 µM
